Drawing on ChEMBL document CHEMBL1125483, “Novel inhibitors of prolyl 4-hydroxylase. 3. Inhibition by the substrate analogue N-oxaloglycine and its derivatives” (J Med Chem, 1992), this text covers IC50, inhibition and Ki for 16 compounds.

Experiment [1] has as its target T1, Prolyl 4-hydroxylase subunit alpha-1 (Rattus norvegicus, UniProt P54001). Description: (§1) Compound was evaluated for the inhibition of prolyl 4-hydroxylase. The gist of the method: (§2)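 Prolyl 4-hydroxylase activity was measured with an indirect assay that follows the conversion of labelled 2-ketoglutarate cosubstrate into labelled succinate. Each point was run in duplicate. IC50 was obtained by interpolation from six-point dose-response curves.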

The target in experiment [2] is Prolyl 4-hydroxylase subunit alpha-1 (Rattus norvegicus) (UniProt P54001). The experiment is described as follows: Compound was evaluated for the inhibition of prolyl 4-hydroxylase at 50 ug/mL.
Experiment [3] has the same target. The description is as §1. The conditions noted are these: concentration not given here. The gist of the method:
as §2

Experiment [4] shares this target. Description: Compound was evaluated for the inhibition of prolyl 4-hydroxylase at 100 ug/mL.
Experiment [5] has the same target. The experiment is described as follows: Compound was evaluated for the inhibition of prolyl 4-hydroxylase at 100 ug/mL.
Experiment [6] concerns the target T1, Prolyl 4-hydroxylase subunit alpha-1. Description: Inhibitory activity against prolyl 4-hydroxylase. The gist of the method:
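Indirect radiometric assay: conversion of labelled cofactor 2-ketoglutarate into labelled succinate measured. Each point in duplicate; IC50 interpolated from six-point dose-response curves.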

For experiment [7] the target is unchanged. Description: Compound was evaluated for the inhibition of prolyl 4-hydroxylase.

T1 sequence (P54001 whole entry): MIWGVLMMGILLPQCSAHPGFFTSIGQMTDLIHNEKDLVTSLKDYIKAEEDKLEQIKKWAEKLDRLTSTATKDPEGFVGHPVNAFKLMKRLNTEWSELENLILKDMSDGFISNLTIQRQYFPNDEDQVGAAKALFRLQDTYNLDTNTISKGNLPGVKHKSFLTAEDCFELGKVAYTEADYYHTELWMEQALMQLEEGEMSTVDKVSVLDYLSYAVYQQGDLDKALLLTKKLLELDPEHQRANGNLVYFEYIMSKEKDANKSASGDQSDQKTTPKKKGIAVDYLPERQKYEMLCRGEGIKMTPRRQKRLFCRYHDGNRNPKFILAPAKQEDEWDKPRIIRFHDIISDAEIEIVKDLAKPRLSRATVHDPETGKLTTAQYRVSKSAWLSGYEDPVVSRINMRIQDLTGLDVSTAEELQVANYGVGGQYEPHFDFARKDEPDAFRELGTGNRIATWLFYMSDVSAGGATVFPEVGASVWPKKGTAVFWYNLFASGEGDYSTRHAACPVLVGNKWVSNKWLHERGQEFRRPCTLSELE
Prolyl 4-hydroxylase subunit alpha-1 (Rattus norvegicus), sequence (P54001 whole entry): as above

One may read the IC50 as the concentration that inhibits the measured activity by half. Read a high IC50 as a need for much substance. For the compound `CS(=O)(=O)NC(=O)CNC(=O)C(=O)O`, the 50% inhibitory concentration (IC50) in experiment [1] is 414 µM. For orientation: inhibition means the change of the read-out against control, counted positive when it falls. The low end stands for a response near the control, the high end for a response far below the control. On to `O=C(O)C(=O)NC(Cc1ccccc1)C(=O)O` (stereo not drawn), for which the inhibition in experiment [2] amounted to 18%. `O=C(O)CCNC(=O)C(=O)O` yielded an inhibition in experiment [3] of 24%. `C[C@H](NC(=O)C(=O)O)C(=O)O` registered an IC50 in experiment [1] of 38.2 µM.

For `CC(NC(=O)C(=O)O)C(=O)O` (stereo not drawn), 90.7 µM corresponded to half-maximal inhibition in experiment [1] (IC50). The compound `O=C(O)C(=O)N1CCCC1C(=O)O` (stereo not drawn) showed an inhibition in experiment [2] of 10%. With `CSCCC(NC(=O)C(=O)O)C(=O)O` (stereo not drawn), the inhibition in experiment [4] was 9%.

Regarding `CC(C)(NC(=O)C(=O)O)C(=O)O`, the inhibition in experiment [2] turned out to be 26%. In experiment [5], `O=C(O)C(=O)Nc1ccc(C(=O)O)cc1` came in with an inhibition of 9%. With `O=C(CNC(=O)C(=O)O)NS(=O)(=O)c1ccccc1`, in experiment [2], the inhibition worked out at 34%. The Ki is the dissociation constant of the complex between target and ligand, obtained from inhibition or displacement. Take `O=C(O)CNC(=O)C(=O)O` [N-OXALYLGLYCINE]: in experiment [1], inhibition was half-maximal at 2.89 µM (IC50) and the affinity, expressed as Ki, was 0.54 µM. Take `O=C(O)c1ccc(C(=O)O)nc1` [PYRIDINE-2,5-DICARBOXYLIC ACID]: the 50% inhibitory concentration (IC50) in experiment [1] turned out to be 5.18 µM. The same compound showed an inhibitory constant (Ki) in experiment [6] of 0.8 µM. Compound `CCOc1ccc(NC(=O)CNC(=O)C(=O)O)cc1` showed an inhibition in experiment [2] of 16%.

`CN(CC(=O)O)C(=O)C(=O)O` displayed an inhibition in experiment [2] of 10%. Take `C[C@@H](NC(=O)C(=O)O)C(=O)O`: in experiment [7], the IC50 came out at 621 µM. `CC(C)CC(NC(=O)C(=O)O)C(=O)O` (stereo not drawn) displayed an inhibition in experiment [2] of 16%.
